Laboratory results as given in ChEMBL document CHEMBL1671838, “Discovery of MK-1220: A Macrocyclic Inhibitor of Hepatitis C Virus NS3/4A Protease with Improved Preclinical Plasma Exposure” (ACS Med Chem Lett, 2011).

Columns and labels:
[1] = tested on: Hepatitis C virus; experiment: Antiviral activity against HCV2a infected in human HuH7 cells assessed as inhibition of viral replication after 24 hrs in presence of 10% fetal bovine serum; assay type: functional, organism-based, Hepacivirus hominis; settings: genotype 2a, Huh-7, 24 h
Outline: (§1)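 Cell-based HCV replicon assay giving IC50. Genotype 1b replicon run with 10% fetal bovine serum or with 50% normal human serum. Genotype 2a replicon run with 10% FBS.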

[2] = Cmax in Beagle dog at 5 mg/kg, po; assay type: ADME, organism-based, Canis lupus familiaris; set-up: dose 5 mg/kg, route oral; settings: in vivo
Outline: (§2)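 Oral PK study: 5 mg/kg PO in 10% Tween. Rat n = 3, dog n = 2. Plasma exposure was measured in both species, and dog liver levels were measured at 2 h and 26 h after dosing.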

[3] = Drug level in Beagle dog liver at 5 mg/kg, po after 2 hrs; assay type: ADME, organism-based, Canis lupus familiaris; set-up: dose 5 mg/kg, route oral; settings: read-out: Drug uptake; outline: as §2
[4] = Drug level in Beagle dog liver at 5 mg/kg, po after 26 hrs; assay type: ADME, organism-based, Canis lupus familiaris; set-up: dose 5 mg/kg, route oral; settings: read-out: Drug uptake
Outline: (§3)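 Single oral dose of 5 mg/kg in 10% Tween vehicle; n = 3 for rat and n = 2 for dog. Liver drug concentration was measured at 24 h in rat and at 26 h in dog.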

[5] = Selectivity ratio Ki for HCV NS3/4A protease to Ki for trypsin
[6] = Clearance in Sprague-Dawley rat at 2 mg/kg, iv; assay type: ADME, organism-based; set-up: dose 2 mg/kg, route intravenous; settings: in vivo
Outline: (§4)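 IV PK: 2 mg/kg dosed intravenously in DMSO to rat (n = 4) and dog (n = 2).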

[7] = Clearance in Beagle dog at 2 mg/kg, iv; assay type: ADME, organism-based, Canis lupus familiaris; set-up: dose 2 mg/kg, route intravenous; settings: in vivo; outline: as §4
[8] = Inhibition of HCV NS3/4A protease expressed Escherichia coli after 1 hr by time-resolved fluorescence assay; set-up: species or system Hepacivirus hominis
Outline: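 Binding assay against genotype 1b HCV NS3/4A protease, read by time-resolved fluorescence; potency expressed as Ki.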

[9] = AUC in Beagle dog at 5 mg/kg, po; assay type: ADME, organism-based, Canis lupus familiaris; set-up: dose 5 mg/kg, route oral; settings: plasma; outline: as §2
[10] = Bioavailability in rhesus monkey at 1 mg/kg, iv and 5 mg/kg, po; settings: in vivo
[11] = Bioavailability in Beagle dog at 2 mg/kg, iv and 5 mg/kg, po; assay type: ADME, organism-based, Canis lupus familiaris; settings: in vivo
Outline: (§5)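 Bioavailability derived from IV dosing at 2 mg/kg in DMSO (rat n = 4, dog n = 2) and PO dosing at 5 mg/kg in 10% Tween (rat n = 3, dog n = 2).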

[12] = Clearance in rhesus monkey at 1 mg/kg, iv; settings: in vivo
[13] = tested on: Hepatitis C virus; experiment: Antiviral activity against HCV1b con1 infected in human HuH7 cells assessed as inhibition of viral replication after 24 hrs in presence of 10% fetal bovine serum; assay type: functional, organism-based, Hepacivirus hominis; settings: Con1, Huh-7, 24 h; outline: as §1
[14] = Drug level in Sprague-Dawley rat liver at 5 mg/kg, po after 24 hrs; assay type: ADME, organism-based; set-up: dose 5 mg/kg, route oral; settings: read-out: Drug uptake; outline: as §3
[15] = AUC in Sprague-Dawley rat plasma at 5 mg/kg, po after 4 hrs; assay type: ADME, organism-based; set-up: time < 4 hr, dose 5 mg/kg, route oral
Outline: (§6)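 Rat PK screen: 5 mg/kg given orally in PEG400, n = 2; plasma AUC calculated from a 4 h experiment, and liver concentration measured at 4 h after dosing.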

[16] = Selectivity ratio Ki for HCV NS3/4A protease to Ki for chymotrypsin
[17] = Drug level in Sprague-Dawley rat liver at 5 mg/kg, po after 4 hrs; assay type: ADME, organism-based; set-up: dose 5 mg/kg, route oral; settings: read-out: Drug uptake; outline: as §6
[18] = Bioavailability in Sprague-Dawley rat at 2 mg/kg, iv and 5 mg/kg, po; assay type: ADME, organism-based; settings: in vivo; outline: as §5
[19] = AUC in rhesus monkey at 5 mg/kg, po; assay type: ADME, organism-based, Macaca mulatta; set-up: dose 5 mg/kg, route oral; settings: plasma
Outline: (§7)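 Rhesus monkey oral PK: 5 mg/kg PO in 10% Tween, n = 2.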

[20] = Cmax in Sprague-Dawley rat at 5 mg/kg, po; assay type: ADME, organism-based; set-up: dose 5 mg/kg, route oral; settings: in vivo; outline: as §2
[21] = Half life in Beagle dog at 2 mg/kg, iv; assay type: ADME, organism-based, Canis lupus familiaris; set-up: dose 2 mg/kg, route intravenous; settings: in vivo; outline: as §4
[22] = AUC in Sprague-Dawley rat at 5 mg/kg, po; assay type: ADME, organism-based; set-up: dose 5 mg/kg, route oral; settings: plasma; outline: as §2
[23] = tested on: Hepatitis C virus; experiment: Antiviral activity against HCV1b con1 infected in human HuH7 cells assessed as inhibition of viral replication after 24 hrs in presence of 50% normal human serum; assay type: functional, organism-based, Hepacivirus hominis; settings: Con1, Huh-7, 24 h; outline: as §1
[24] = Half life in Sprague-Dawley rat at 2 mg/kg, iv; assay type: ADME, organism-based; set-up: dose 2 mg/kg, route intravenous; settings: in vivo; outline: as §4
[25] = Cmax in rhesus monkey at 5 mg/kg, po; assay type: ADME, organism-based, Macaca mulatta; set-up: dose 5 mg/kg, route oral; settings: in vivo; outline: as §7
[26] = Half life in rhesus monkey at 1 mg/kg, iv; settings: in vivo

## C=C[C@@H]1C[C@]1(NC(=O)[C@@H]1C[C@@H]2CN1C(=O)[C@H](C1CCCCC1)NC(=O)OCC(C)(C)CCCc1cc3c(nccc3cc1OC)O2)C(=O)NS(=O)(=O)C1CC1
[1]
  IC50: 5 nM
[2]
  Cmax: 4 µM
[3]
  concentration at 2 h: 54 µM
[4]
  concentration at 26 h: 10.3 µM
[5]
  Ratio Ki: > 50000
[6]
  clearance: 3.4 mL/min/kg
[7]
  clearance: 3.6 mL/min/kg
[8]
  Ki: 0.02 nM
[9]
  AUC: 12.4 µM·h
[10]
  bioavailability: 9%
[11]
  bioavailability: 41%
[12]
  clearance: 8.3 mL/min/kg
[13]
  IC50: 4 nM
[14]
  concentration at 24 h: 9.9 µM
[15]
  AUC at 4 h: 11.8 µM·h
[16]
  Ratio Ki: > 50000
[17]
  concentration at 4 h: 23 µM
[18]
  bioavailability: 37%
[19]
  AUC: 1.2 µM·h
[20]
  Cmax: 4.4 µM
[21]
  half-life: 2.5 h
[22]
  AUC: 12.1 µM·h
[23]
  IC50: 11 nM
[24]
  half-life: 5.7 h
[25]
  Cmax: 0.3 µM
[26]
  half-life: 1.3 h
